Screens as filed in PubChem.
KCNK3 inh: human KCNK3 channel inhibitors, primary screen, CHO cells, FluxOR thallium flux, B-score; Potassium channel subfamily K member 3 (Homo sapiens), O14649; FluxOR fluorescence; hits give low values; B-score at 10 µM; 0.84% of 340,000 active; AID 602410, 2012;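 active means B-score under library mean minus 4 SD, starting fluorescence ratio at most library mean plus 5 SD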;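 further: more negative B-score means stronger inhibition of thallium flux through KCNK3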
KCNQ1 inh: inhibitors of human KCNQ1 channel, primary screen, cell-based, thallium flux, high-throughput; Potassium voltage-gated channel subfamily KQT member 1 (Homo sapiens), P51787; CHO-K1 KCNQ1, FluxOR thallium flux fluorescence; hits give high values; B-score at 10 µM; 1.3% of 310,000 active;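 active means compounds whose thallium flux B-score, printed positive for inhibition, exceeds three library SD while starting fluorescence stays within three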;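 further: channel opened by potassium depolarization with thallium stimulus after 20 min compound exposure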
Target sequence (P51787 whole entry, looked up): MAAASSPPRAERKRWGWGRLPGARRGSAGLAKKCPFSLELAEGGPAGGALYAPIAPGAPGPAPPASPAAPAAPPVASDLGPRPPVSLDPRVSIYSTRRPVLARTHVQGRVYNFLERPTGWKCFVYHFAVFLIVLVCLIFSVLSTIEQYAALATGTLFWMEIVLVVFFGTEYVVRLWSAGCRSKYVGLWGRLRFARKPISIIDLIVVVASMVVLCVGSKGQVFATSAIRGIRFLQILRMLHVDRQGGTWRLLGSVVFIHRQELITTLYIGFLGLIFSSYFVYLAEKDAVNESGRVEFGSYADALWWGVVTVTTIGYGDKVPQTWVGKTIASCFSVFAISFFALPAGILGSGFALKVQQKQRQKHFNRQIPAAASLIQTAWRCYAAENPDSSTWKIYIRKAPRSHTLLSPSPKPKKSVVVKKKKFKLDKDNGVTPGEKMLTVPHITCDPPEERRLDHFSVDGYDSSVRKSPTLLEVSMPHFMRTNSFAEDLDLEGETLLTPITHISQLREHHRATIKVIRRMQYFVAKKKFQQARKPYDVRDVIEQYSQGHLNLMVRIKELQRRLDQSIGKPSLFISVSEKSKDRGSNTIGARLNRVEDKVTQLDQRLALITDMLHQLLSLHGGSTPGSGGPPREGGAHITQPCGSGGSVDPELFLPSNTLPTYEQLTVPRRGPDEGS
KCNQ1 pot: potentiators or activators of KCNQ1 channel, primary screen, cell-based, thallium flux, high-throughput. Potassium voltage-gated channel subfamily KQT member 1 (Homo sapiens), P51787. CHO-K1 KCNQ1, thallium flux FluxOR fluorescence; hits give high values. B-score at 10 µM. 0.35% of 310,000 active. AID 2648, 2010;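 active means fluorescence ratio B-score, a plate-corrected score, at least three library SD, with initial intensity B-score within 5 SD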
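assay system = KCNQ1-transfected CHO-K1 cells | medium = assay buffer with matched DMSO | probe or stimulus = depolarizing K+/Tl+ stimulus, K2SO4 and Tl2SO4 each 12.5 mM in 5x stock | dosing = single dose | incubation = dye 90 min, compound 20 min, room temperature | detection = kinetic FluxOR fluorescence, 10 s baseline plus 110 s post-stimulus | evaluation = ratio B score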
hERG rescue: hERG rescue from dofetilide block, primary screen, cell-based, CHO-hERG, FluxOR thallium flux, dofetilide IC70 | Voltage-gated inwardly rectifying potassium channel KCNH2 (Homo sapiens), Q12809 | dofetilide IC70 present | activation (rescue from dofetilide block), less the hit threshold, % at 10 µM | 0.51% of 310,000 active;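 active means activation above the mean of controls blocked by dofetilide plus 5 SD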;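 further: thallium influx through hERG after potassium depolarization seen as dye fluorescence rise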
KCC2 mod: KCC2 cotransporter modulators, thallium flux, primary screen, cell-based, HEK293 KCC2, FluoZin-2 fluorescence, MLSMR | Solute carrier family 12 member 5 (Homo sapiens), Q9H2X9 | AID 1456, 2008 | B-score of Tl+ flux slope (higher = more flux/activation; lower = inhibition) at 10 µM | 2.2% of 190,000 active | KCC2 cells, thallium flux FluoZin-2 fluorescence;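 active means thallium flux slope and its plate-corrected score both differing from the plate sample mean at a set confidence after two filtering rounds, in either direction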;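 further: slope of fluorescence scaled to starting intensity during 10 to 20 s after thallium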
KCNK9 inh: KCNK9 potassium channel inhibitors, primary screen, HEK293 cells, thallium flux. Potassium channel subfamily K member 9 (Homo sapiens), Q9NPC2. FluxOR thallium flux fluorescence; hits give low values. B-score at 10 µM. 1.2% of 310,000 active. AID 488922, 2010;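 active means ratio B-score over 3 SD below the library mean, with starting fluorescence within 5 SD of its mean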;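 further: negative B-score means less thallium flux so channel inhibition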
KCNQ1 inh valid: KCNQ1 potassium channel inhibitors, confirmation, cell-based, Tl flux, duplicate. KCNQ1 cell line, FluxOR thallium flux fluorescence. inhibition, % at 10 µM. AID 588353, 2011. 93% of 1,600 active. shares compounds with KCNQ1 inh;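 active means primary screen active, with duplicate mean exceeding buffer control mean plus 3 SD of buffer wells, cut at about 28% in these data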;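 further: 0% = buffer control ratio and 100% = XE991 inhibitor control ratio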
CHO KCNQ1 ctr: thallium flux effects in parental CHO cells, counter-screen for KCNQ1 inhibitor project, cell-based, Tl flux; fluorescence ratio (Tl flux) at 10 µM; 21% of 1,600 active; shares compounds with KCNQ1 inh; parental CHO-K1, FluxOR thallium flux fluorescence ratio; hits give low values; zero means no signal rise above baseline; AID 588366, 2011;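 active means mean of duplicate thallium-flux fluorescence ratios in parental host cells more than 5 SD below the buffer control mean, cut at about 0.38 in these data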;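 further: ratio is peak minus minimum fluorescence divided by baseline fluorescence; actives read low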
KCNQ1 ephys val: KCNQ1 channel inhibitors, confirmation, orthogonal assay, cell-based, automated electrophysiology; calls only at 10 µM; shares compounds with KCNQ1 inh; 20% of 490 active; KCNQ1-CHO cells, automated patch clamp current;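 active means KCNQ1 current drop exceeding 3 SD of negative control wells, seen in both duplicate runs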;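 further: steady state current during a 2 s step from -80 to +40 mV; negative values mean current inhibition and positive values mean potentiation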
KCNQ2 spec: KCNQ2 channel inhibition, selectivity assay for KCNQ1 inhibitor project, cell-based; inhibition, % at 10 µM; KCNQ2 cells, FluxOR thallium flux fluorescence; shares compounds with KCNQ1 inh; 71% of 1,600 active;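 active means mean percent inhibition of the KCNQ2 thallium signal more than 5 SD above the buffer-only control wells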;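 further: KCNQ2 expressed in CHO cells; 0% = buffer control wells and 100% = XE-991 inhibitor control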
KCNQ1 KCNE1 spec: KCNQ1/KCNE1 channel inhibition, selectivity assay for KCNQ1 inhibitor project, CHO-K1 cells, thallium flux, FluxOR | FluxOR thallium flux fluorescence | 77% of 1,600 active | inhibition, % at 10 µM | shares compounds with KCNQ1 inh;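 active means mean percent inhibition of duplicate wells above the buffer-only control mean plus 3 SD of those controls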;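 further: 0% = buffer only wells and 100% = XE-991 inhibitor control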
An asterisk follows results filed as active; i = inactive; / = not tested or not shown; + = active, no number. Shown are actives, neighbours in structure and some others; about 4.1% of the full set was active somewhere.

SMILES	KCNK3 inh	KCNQ1 inh	KCNQ1 pot	hERG rescue	KCC2 mod	KCNK9 inh	KCNQ1 inh valid	CHO KCNQ1 ctr	KCNQ2 spec	KCNQ1 KCNE1 spec	others
CC(C)N1CCc2c(sc(NC(=S)NC(=O)c3ccccc3)c2C#N)C1	i	7*	i	-16.0	-1.03	i	0.0	0.503	i	48.5%*
CCCCC(=O)NNC(=S)NC(=O)c1ccc([N+](=O)[O-])cc1	i	i	i	-9.0	2.43	i	/	/	/	/
O=C(NC(=S)N1CCN(c2ccc(O)cc2)CC1)c1cccs1	i	i	i	-10.5	2.79	i	/	/	/	/
CC1CCc2c(sc3nc(C(C)(C)C)nc(N4CCN(C(=O)CCl)CC4)c23)C1 (configuration not stated)	i	11*	i	-4.8	/	i	109.5*	0.408	128.0%*	156.0%*	KCNQ1 ephys val=i
NS(=O)(=O)c1ccc(NC(=O)Nc2ccc3c(c2)OCO3)cc1	i	i	i	-11.3	/	i	/	/	/	/
NCC(O)CN1CCN(Cc2ccccc2)CC1 (configuration not stated)	i	i	i	-5.4	/	i	/	/	/	/
COc1ccc2c(C(=O)NCc3ccc4c(c3)OCO4)c(-c3ccc(S(C)(=O)=O)cc3)sc2c1	i	/	/	/	/	/	/	/	/	/
OCCn1c(SCCOc2ccccc2)nc2ccccc21	i	i	i	-7.9	-1.7	i	/	/	/	/
CN(C)C(=O)c1ccc(NC(=O)CN2CCc3cc4c(cc3C2)OCCCO4)cc1	i	i	i	-7.2	/	i	/	/	/	/
Fc1cccc(NC(=S)NC2CCCCCCC2)c1	i	8*	i	-6.7	/	i	105.0*	0.466	74.7%*	88.5%*	KCNQ1 ephys val=+
Cc1c2ccccc2nc2c(F)c(NCCO)c(F)c(F)c12	i	6*	i	-23.7	i	i	177.5*	0.151*	i	i
CNc1ccc(C(=O)OCC(=O)NC(=O)NC2CCCC2)cc1[N+](=O)[O-]	i	/	/	/	/	/	/	/	/	/
COc1ccc(C2c3ccsc3CCN2C(=O)C(C)(C)C)cc1 (configuration not stated)	i	8*	i	-14.4	-2.69	i	116.5*	0.374*	82.0%*	152.0%*
Cc1ccc(S(=O)(=O)Nc2cc(C(=O)Nc3cc(C)cc(C)c3)ccc2Cl)cc1	i	7*	i	-9.1	-0.765	i	113.5*	0.418	i	161.0%*	KCNQ1 ephys val=i
Cc1ccc(NC(=O)CSc2nc3c(c(=O)[nH]2)CCC3)c(C)c1	i	i	i	-7.7	/	i	/	/	/	/
COc1ccc(CCNc2ncnc3sccc23)cc1OC	i	9*	i	-24.4	-0.00176	i	84.0*	0.448	68.3%*	37.0%*
Cc1nc2c(-c3ccccc3)c(C)nn2c(N)c1-c1ccccc1	i	7*	i	-5.6	0.998	i	+	0.45	i	i	KCNQ1 ephys val=i
CCC(=O)Nc1nc(C)c(-c2csc(Nc3ccc(S(=O)(=O)Nc4cc(C)on4)cc3)n2)s1	/	/	/	/	-0.244	/	/	/	/	/
Clc1cc(Br)ccc1OCCOCCOc1cccc2cccnc12	i	i	i	-1.8	0.0396	i	/	/	/	/
Cc1oc(=O)cc(OCc2ccccc2)c1C	i	/	/	/	/	/	/	/	/	/
CCOc1ccc(-n2c(=S)sc3c(=O)n(-c4ccccc4)c(SCC(=O)O)nc32)cc1	i	i	i	-4.2	/	i	/	/	/	/
CC(=O)Nc1cccc(NC(=O)COc2ccc3c(c2)OCO3)c1	i	i	i	-2.1	/	i	/	/	/	/
c1ccc2c(c1)OCC(CNc1ncnc3sccc13)O2 (configuration not stated)	i	12*	i	-18.1	0.176	i	106.5*	0.422	97.0%*	104.5%*
N#C/C(=C/c1ccc(N2CCOCC2)o1)c1nc2ccccc2[nH]1	i	/	/	/	i	/	/	/	/	/
O=C(NCc1ccccc1)c1cccc(COc2cccc(Cl)c2)c1	-10.6*	8*	i	-19.8	0.518	i	125.5*	0.355*	94.7%*	156.0%*
SMILES	KCNK3 inh	KCNQ1 inh	KCNQ1 pot	hERG rescue	KCC2 mod	KCNK9 inh	KCNQ1 inh valid	CHO KCNQ1 ctr	KCNQ2 spec	KCNQ1 KCNE1 spec	others
O=C(NC1CC1)c1sccc1-n1cccc1	i	i	i	-3.8	/	i	/	/	/	/
CC1(C)CC(=O)C2=C(C1)c1c(ccc3ccccc13)NC2c1ccc(C(=O)O)cc1 (configuration not stated)	i	i	i	-6.0	/	i	/	/	/	/
CS(=O)(=O)c1ccc(NCCc2ccc(S(N)(=O)=O)cc2)c([N+](=O)[O-])c1	i	i	i	-1.7	/	i	/	/	/	/
N#C/C(=C\c1coc2ccc(O)cc2c1=O)C(=O)Nc1nc2ccccc2s1	i	26*	i	-25.0	/	i	+	0.131*	i	i
CCCC(=O)Nc1cccc(-c2nc3ccccc3o2)c1	i	i	i	-5.1	/	i	/	/	/	/
Clc1cccc(-c2cc3nc4c(c(N5CCOCC5)n3n2)CCCC4)c1	-9.11*	6*	i	-5.2	-0.172	i	101.0*	0.479	77.7%*	117.0%*
O=Nc1c(-c2c(O)[nH]c3cc(Br)ccc23)[nH]c2ccccc12	i	i	i	-9.4	/	i	/	/	/	/
CCOc1ccc(/C=N/NC(=O)c2ccccc2C)cc1CN1CC2CC(C1)c1cccc(=O)n1C2 (configuration not stated)	i	/	/	/	/	/	/	/	/	/
